Experimental data reported in ChEMBL document CHEMBL1131019, “Minimal-size, constrained corticotropin-releasing factor agonists with i-(i+3) Glu-Lys and Lys-Glu bridges” (1998).
Where “and” joins values, the source holds several entries; their conditions need not be identical. Equal values may be shown once. Square brackets hold non-standard residues; d marks the D form. Peptide text beside a SMILES is read from it. Nle = CCCC[C@H](N)C(=O)O

Organism: Rattus norvegicus
Experiment: In vitro for agonist activity by measuring release of ACTH by rat pituitary cells in culture relative to human Corticotropin-Releasing factor (CRF)
Format: functional, Pituitary gland cell
Procedure, shortened: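 Male Sprague–Dawley rat anterior pituitary cells, collagenase-dissociated, plated at 0.16 × 10⁶ cells/well in 2% FBS medium. After 3 days, washed into 0.1% BSA medium, preincubated 1 h, washed again, then exposed to peptide for 3 h. Medium ACTH measured by radioimmunoassay.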

SMILES	Potency
CCCC[C@H](NC(=O)[C@H](CCC(=O)O)NC(=O)[C@H](CC(C)C)NC(=O)[C@H](CCCC)NC(=O)[C@H](CCC(=O)O)NC(=O)[C@H](CCCN=C(N)N)NC(=O)[C@H](CC(C)C)NC(=O)[C@H](CC(C)C)NC(=O)[C@H](Cc1c[nH]cn1)NC(=O)[C@@H](Cc1ccccc1)NC(=O)[C@@H](NC(=O)[C@H](CC(C)C)NC(=O)[C@H](CC(=O)O)NC(=O)[C@H](CC(C)C)NC(=O)[C@H](CO)NC(=O)[C@@H](NC(=O)[C@@H]1CCCN1C(=O)[C@@H]1CCCN1C(C)=O)[C@@H](C)CC)[C@@H](C)O)C(=O)N[C@@H](C)C(=O)N[C@@H](CCCCN)C(=O)N[C@@H](C)C(=O)N[C@@H](CCC(=O)O)C(=O)N[C@@H](CCC(N)=O)C(=O)N[C@@H](CCC(=O)O)C(=O)N[C@@H](C)C(=O)N[C@@H](CCC(=O)O)C(=O)N[C@@H](CCC(N)=O)C(=O)N[C@@H](C)C(=O)N[C@@H](C)C(=O)N[C@@H](CC(C)C)C(=O)N[C@@H](CC(N)=O)C(=O)N[C@@H](CCCN=C(N)N)C(=O)N[C@@H](CC(C)C)C(=O)N[C@@H](CC(C)C)C(=O)N[C@@H](CC(C)C)C(=O)N[C@@H](CCC(=O)O)C(=O)N[C@@H](CCC(=O)O)C(=O)N[C@@H](C)C(N)=O	1.3
CCCC[C@H](NC(=O)[C@H](CCC(=O)O)NC(=O)[C@H](CC(C)C)NC(=O)[C@H](CCCC)NC(=O)[C@H](CCC(=O)O)NC(=O)[C@H](CCCN=C(N)N)NC(=O)[C@H](CC(C)C)NC(=O)[C@H](CC(C)C)NC(=O)[C@H](Cc1c[nH]cn1)NC(=O)[C@@H](Cc1ccccc1)NC(=O)[C@@H](NC(=O)[C@H](CC(C)C)NC(=O)[C@H](CC(=O)O)NC(=O)[C@H](CC(C)C)NC(=O)[C@H](CO)NC(=O)[C@@H](NC(=O)[C@@H]1CCCN1C(=O)[C@@H]1CCCN1C(C)=O)[C@@H](C)CC)[C@@H](C)O)C(=O)N[C@@H](C)C(=O)N[C@@H](CCCCN)C(=O)N[C@@H](C)C(=O)N[C@@H](CCC(=O)O)C(=O)N[C@@H](CCC(N)=O)C(=O)N[C@@H](CCC(=O)O)C(=O)N[C@@H](C)C(=O)N[C@@H](CCC(=O)O)C(=O)N1C(=O)[C@H](C)NC(=O)[C@H](C)NC(=O)[C@@H](N)CCC(=O)NCCCC[C@H]1C(=O)N[C@@H](CC(N)=O)C(=O)N[C@@H](CCCN=C(N)N)C(=O)N[C@@H](CC(C)C)C(=O)N[C@@H](CC(C)C)C(=O)N[C@@H](CC(C)C)C(=O)N[C@@H](CCC(=O)O)C(=O)N[C@@H](CCC(=O)O)C(=O)N[C@@H](C)C(N)=O	7.5
CC[C@H](C)[C@H](NC(=O)[C@H](CO)NC(=O)[C@H](CC(C)C)NC(=O)[C@H](CO)NC(=O)[C@@H]1CCCN1C(C)=O)C(=O)N[C@@H](CC(=O)O)C(=O)N[C@@H](CC(C)C)C(=O)N[C@H](C(=O)N[C@H](Cc1ccccc1)C(=O)N[C@@H](Cc1c[nH]cn1)C(=O)N[C@@H](CC(C)C)C(=O)N[C@@H](CC(C)C)C(=O)N[C@@H](CCCN=C(N)N)C(=O)N[C@H](C(=O)N[C@@H](CC(C)C)C(=O)N[C@@H](CC(C)C)C(=O)N[C@@H](CCC(=O)O)C(=O)N[C@@H](CC(C)C)C(=O)N[C@@H](C)C(=O)N[C@@H](CCCN=C(N)N)C(=O)N[C@H](C(=O)N[C@@H](CCC(N)=O)C(=O)N[C@@H](CO)C(=O)N[C@@H](CCC(N)=O)C(=O)N[C@@H](CCCN=C(N)N)C(=O)N[C@@H](CCC(=O)O)C(=O)N1C(=O)[C@H](CCC(=O)O)NC(=O)[C@H](C)NC(=O)[C@@H](N)CCC(=O)NCCCC[C@H]1C(=O)N[C@@H](CC(N)=O)C(=O)N[C@@H](CCCN=C(N)N)C(=O)N[C@H](C(=O)N[C@H](C(=O)N[C@@H](Cc1ccccc1)C(=O)N[C@@H](CC(=O)O)C(=O)N[C@@H](CO)C(=O)N[C@H](C(N)=O)C(C)C)[C@@H](C)CC)[C@@H](C)CC)[C@@H](C)O)[C@@H](C)O)[C@@H](C)O	3.8
CCCC[C@H](NC(=O)[C@H](CCC(=O)O)NC(=O)[C@@H](NC(=O)[C@H](CCCC)NC(=O)[C@H](CC(N)=O)NC(=O)[C@H](CCCN=C(N)N)NC(=O)[C@H](CC(C)C)NC(=O)[C@H](CC(C)C)NC(=O)[C@H](Cc1c[nH]cn1)NC(=O)[C@@H](Cc1ccccc1)NC(=O)[C@@H](NC(=O)[C@H](CC(C)C)NC(=O)[C@H](CC(=O)O)NC(=O)[C@@H](NC(=O)[C@H](CO)NC(=O)[C@@H](NC(=O)[C@@H]1CCCN1C(=O)[C@@H]1CCCN1C(=O)[C@H](CC(=O)O)NC(=O)[C@H](CC(=O)O)NC(=O)[C@@H](N)CC(N)=O)[C@@H](C)CC)[C@@H](C)CC)[C@@H](C)O)[C@@H](C)CC)C(=O)N[C@@H](C)C(=O)N[C@@H](CCCN=C(N)N)C(=O)N[C@H](C(=O)N[C@@H](CCC(=O)O)C(=O)N[C@@H](CC(N)=O)C(=O)N[C@@H](CCC(=O)OC)C(=O)N[C@@H](CCCN=C(N)N)C(=O)N[C@@H](CCC(=O)O)C(=O)N[C@@H](CCC(=O)O)C(=O)N[C@@H](C)C(=O)NCC(=O)N[C@@H](CCCCN)C(=O)N[C@@H](CC(N)=O)C(=O)N[C@@H](CCCN=C(N)N)C(=O)N[C@@H](CCCCN)C(=O)N[C@@H](Cc1ccc(O)cc1)C(=O)N[C@@H](CC(C)C)C(=O)N[C@@H](CC(=O)O)C(=O)N[C@@H](CCC(=O)O)C(=O)N[C@H](C(N)=O)C(C)C)[C@@H](C)CC	1.1
CCCC[C@H](NC(=O)[C@H](CCCN=C(N)N)NC(=O)[C@H](CC(C)C)NC(=O)[C@H](CC(C)C)NC(=O)[C@H](CCC(=O)O)NC(=O)[C@H](CC(C)C)NC(=O)[C@H](CC(C)C)NC(=O)[C@H](CC(C)C)NC(=O)[C@H](CC(=O)O)NC(=O)[C@@H](NC(=O)[C@H](CO)NC(=O)[C@@H](NC(=O)[C@@H]1CCCN1C(=O)[C@@H]1CCCN1C(=O)CNC(=O)[C@H](CCC(=O)O)NC(=O)[C@@H]1CCCN1)[C@@H](C)CC)[C@@H](C)CC)C(=O)N[C@@H](CCCC)C(=O)N[C@H](C(=O)N[C@@H](CCC(=O)O)C(=O)N[C@H](C(=O)N[C@@H](CCC(=O)O)C(=O)N[C@@H](CCCCN)C(=O)N[C@@H](CCC(N)=O)C(=O)N[C@@H](CCC(=O)O)C(=O)N[C@@H](CCCCN)C(=O)N[C@@H](CCC(=O)O)C(=O)N[C@@H](CCCCN)C(=O)N[C@H](CCC(=O)O)C(=O)N[C@H](CCC(N)=O)C(=O)N[C@H](C)C(=O)N[C@H](CCCCN)C(=O)N[C@H](CC(N)=O)C(=O)N[C@H](CC(N)=O)C(=O)N[C@H](CCCN=C(N)N)C(=O)N[C@H](CC(C)C)C(=O)N[C@H](CC(C)C)C(=O)N[C@H](CC(C)C)C(=O)N[C@H](CC(=O)O)C(=O)N[C@@H](C(=O)N[C@@H](C(N)=O)[C@H](C)CC)[C@H](C)O)[C@@H](C)CC)[C@@H](C)CC	0.53 and 0.54
CCCC[C@H](NC(=O)[C@H](CCC(=O)O)NC(=O)[C@@H](NC(=O)[C@H](CCCC)NC(=O)[C@H](CC(N)=O)NC(=O)[C@H](CCCN=C(N)N)NC(=O)[C@H](CC(C)C)NC(=O)[C@H](CC(C)C)NC(=O)[C@H](Cc1c[nH]cn1)NC(=O)[C@@H](Cc1ccccc1)NC(=O)[C@@H](NC(=O)[C@H](CC(C)C)NC(=O)[C@H](CC(=O)O)NC(=O)[C@@H](NC(=O)[C@H](CO)NC(=O)[C@@H](NC(=O)[C@@H]1CCCN1C(=O)[C@@H]1CCCN1C(=O)[C@H](CC(=O)O)NC(=O)[C@H](CC(=O)O)NC(=O)[C@@H](N)CC(N)=O)[C@@H](C)CC)[C@@H](C)CC)[C@@H](C)O)[C@@H](C)CC)C(=O)N[C@@H](C)C(=O)N[C@@H](CCCN=C(N)N)C(=O)N[C@H](C(=O)N[C@@H](CCC(=O)O)C(=O)N[C@@H](CC(N)=O)C(=O)N[C@@H](CCC(=O)OC)C(=O)N[C@@H](CCCN=C(N)N)C(=O)N[C@@H](CCC(=O)O)C(=O)N1C(=O)CNC(=O)[C@H](C)NC(=O)[C@@H](N)CCC(=O)NCCCC[C@H]1C(=O)N[C@@H](CC(N)=O)C(=O)N[C@@H](CCCN=C(N)N)C(=O)N[C@@H](CCCCN)C(=O)N[C@@H](Cc1ccc(O)cc1)C(=O)N[C@@H](CC(C)C)C(=O)N[C@@H](CC(=O)O)C(=O)N[C@@H](CCC(=O)O)C(=O)N[C@H](C(N)=O)C(C)C)[C@@H](C)CC	2.9
CCCC[C@H](NC(=O)[C@H](CCC(=O)O)NC(=O)[C@H](CC(C)C)NC(=O)[C@H](CCCC)NC(=O)[C@H](CCC(=O)O)NC(=O)[C@H](CCCN=C(N)N)NC(=O)[C@H](CC(C)C)NC(=O)[C@H](CC(C)C)NC(=O)[C@H](Cc1c[nH]cn1)NC(=O)[C@H](Cc1ccccc1)NC(=O)[C@@H](NC(=O)[C@H](CC(C)C)NC(=O)[C@H](CC(=O)O)NC(=O)[C@H](CC(C)C)NC(C)=O)[C@@H](C)O)C(=O)N[C@@H](C)C(=O)N[C@@H](CCCCN)C(=O)N[C@@H](C)C(=O)N[C@@H](CCC(=O)O)C(=O)N[C@@H](CCC(N)=O)C(=O)N[C@@H](CCC(=O)O)C(=O)N[C@@H](C)C(=O)N[C@@H](CCC(=O)O)C(=O)N[C@@H](CCC(N)=O)C(=O)N[C@@H](C)C(=O)N[C@@H](C)C(=O)N[C@@H](CC(C)C)C(=O)N[C@@H](CC(N)=O)C(=O)N[C@@H](CCCN=C(N)N)C(=O)N[C@@H](CC(C)C)C(=O)N[C@@H](CC(C)C)C(=O)N[C@@H](CC(C)C)C(=O)N[C@@H](CCC(=O)O)C(=O)N[C@@H](CCC(=O)O)C(=O)N[C@@H](C)C(N)=O (Ac-LDLTFHLLRE[Nle]LE[Nle]AKAEQEAEQAALNRLLLEEA-NH2)	0.004
CC[C@H](C)[C@H](NC(=O)[C@H](CO)NC(=O)[C@H](CC(C)C)NC(=O)[C@H](CO)NC(=O)[C@H]1CCCN1C(=O)[C@H](CC(N)=O)NC(=O)[C@@H](N)CC(=O)O)C(=O)N[C@@H](CC(=O)O)C(=O)N[C@@H](CC(C)C)C(=O)N[C@H](C(=O)N[C@@H](Cc1ccccc1)C(=O)N[C@@H](Cc1c[nH]cn1)C(=O)N[C@@H](CC(C)C)C(=O)N[C@@H](CC(C)C)C(=O)N[C@@H](CCCN=C(N)N)C(=O)N[C@H](C(=O)N[C@@H](CC(C)C)C(=O)N[C@@H](CC(C)C)C(=O)N[C@@H](CCC(=O)O)C(=O)N[C@@H](CC(C)C)C(=O)N[C@@H](C)C(=O)N[C@@H](CCCN=C(N)N)C(=O)N[C@H](C(=O)N[C@@H](CCC(N)=O)C(=O)N[C@@H](CO)C(=O)N[C@@H](CCC(N)=O)C(=O)N[C@@H](CCCN=C(N)N)C(=O)N[C@@H](CCC(=O)O)C(=O)N[C@@H](CCCN=C(N)N)C(=O)N[C@@H](C)C(=O)N[C@@H](CCC(=O)O)C(=O)N[C@@H](CCC(N)=O)C(=O)N[C@@H](CC(N)=O)C(=O)N[C@@H](CCCN=C(N)N)C(=O)N[C@H](C(=O)N[C@H](C(=O)N[C@@H](Cc1ccccc1)C(=O)N[C@@H](CC(=O)O)C(=O)N[C@@H](CO)C(=O)N[C@H](C(N)=O)C(C)C)[C@@H](C)CC)[C@@H](C)CC)[C@@H](C)O)[C@@H](C)O)[C@@H](C)O (stereo in doubt; 36)	3.1
